In article PMC3401037 (ACS Chemical Biology, 2012):
“Also recorded” adds a separate entry of the source.

How the values were obtained:
[1] = tested on: GC signaling; assay: GRIZLY assay: bioluminescence of single GRE:Luc transgenic zebrafish larvae; type: in vivo; details: for inhibition of dexamethasone-induced relative reporter activity: in presence of 5 μM dexamethasone; for relative reporter (luciferase) activity in response to treatment: 5 dpf, compound added to the water
Outline: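 Single 4 dpf transgenic larvae were placed one per well in E3 medium with 0.5 mM luciferin and dosed via the water at 5 dpf. The antagonist was given with 5 μM DEX; organotins with 5 μM DEX for 24 h; salt stress was 250 mM NaCl. Plates were sealed and read at 28 °C. Larval n was 48 for dose–response and 22 for salt. Tests were non-parametric, with EC50/IC50 from non-linear regression.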

[2] = tested on: GC signaling; assay: AB.9 GRE:Luc cell reporter bioluminescence assay; type: cell-based, zebrafish; details: AB.9 GRE:Luc cells; for inhibition of dexamethasone-induced relative reporter activity: co-treated with 10 nM DEX (Figure 2 legend: 5 nM)
Outline: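 AB.9 GRE:Luc cells were seeded at 35,000 cells/well one day ahead and held at 28 °C. Medium was then swapped for phenol-red-free L-15 with 0.5 mM luciferin before compound addition. Organotin runs used DEX in 17% (v/v) charcoal-treated FCS with TBT or DBT at 30–500 nM. Plates were sealed and read for 24 h at 28 °C. Analysis used one-way ANOVA with Dunnett's posttest; IC50 came from non-linear regression.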

[3] = tested on: GC signaling; assay: Pilot chemical screen of FDA approved drug library, GRE:Luc larvae; type: in vivo, zebrafish; details: 48 h; for primary screen hit (activation of GC signaling): larvae, 4 μg/mL in 0.3% DMSO, robust z-score cutoff 1.49; for retest for activation of GC signaling: GRE:Luc larvae, at least 2 concentrations
Outline: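 Single 5 dpf GRE:Luc larvae in luciferin-E3 were exposed to library compounds at a final 4 μg/mL in 0.3% DMSO (prediluted to 40 μg/mL in 3% DMSO), with 5–11 replicates per compound. Each plate held 8 DEX (10 μM) and 8 DMSO controls; reading lasted 48 h. Hits were called from log-transformed AUCs, robust z-scored, above a cutoff of 1.49 chosen by ROC/Youden index. Retests used a second supplier and ≥2 concentrations.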

[4] = tested on: GC signaling; assay: Pilot chemical screen of FDA approved drug library, AB.9 GRE:Luc cells; type: cell-based, zebrafish; details: 48 h; for retest for activation of GC signaling: at least 2 concentrations; for primary screen hit (activation of GC signaling): 4 μg/mL in 0.3% DMSO, robust z-score cutoff 12.3
Outline: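 GRE:Luc AB.9 cells in luciferin-L-15 received library compounds prediluted to 40 μg/mL in 3% DMSO, giving a final 4 μg/mL in 0.3% DMSO. There were 3 replica plates, each with 8 DEX (10 μM) and 8 DMSO controls, read for 48 h. Log-transformed trapezoidal AUCs were robust z-scored, with a cutoff of 12.3 set by ROC/Youden index. Retests used a second supplier, the same setup and ≥2 concentrations.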

[5] = tested on: endogenous cortisol levels; assay: Cortisol-ELISA of larval extracts; type: in vivo, zebrafish; details: after 20 min
Outline: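 Osmotic stress was induced in 5 dpf larvae with 250 mM NaCl, and endogenous cortisol was followed over time after exposure (n = 5).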

[6] = tested on: Luciferase expression; assay: Whole mount immunohistochemistry with anti-luciferase antibody in GRE:Luc larvae; type: in vivo, zebrafish; details: 5 dpf larvae, 40 μM, 8 h

CCC[CH2][Sn]([Cl])([Cl])[CH2]CCC [DBT, dibutyltin dichloride]
inhibition of dexamethasone-induced relative reporter activity ([1]; GRE:Luc larvae): did not show statistically significant attenuation of GC signaling
inhibition of dexamethasone-induced relative reporter activity [2]: significantly reduced by treatment with 250 and 500 nM DBT; also recorded: statistically significant inhibition of bioluminescence at higher concentrations

CC(=O)S[C@@H]1CC2=CC(=O)CC[C@]2(C)[C@H]2CC[C@@]3(C)[C@@H](CC[C@@]34CCC(=O)O4)[C@H]12 [spironolactone]
primary screen hit (activation of GC signaling) [3]: scored as primary screen hits

C[C@]12C[C@H](O)[C@H]3[C@@H](CCC4=CC(=O)CC[C@@]43C)[C@@H]1CC[C@@H]2C(=O)CO [corticosterone]
retest for activation of GC signaling [3]: unable to do so at all concentrations tested
primary screen hit (activation of GC signaling) [3]: not retained in the primary screen
retest for activation of GC signaling [4]: able to activate the GC signaling pathway

C[C@]12CCC(=O)C=C1CC[C@@H]1[C@@H]2[C@@H](O)C[C@]2(C=O)[C@@H](C(=O)CO)CC[C@@H]12 [aldosterone]
relative reporter (luciferase) activity in response to treatment ([1]; GRE:Luc larvae): did not respond
relative reporter activity in response to treatment [2]: did not respond

CC#C[C@]1(O)CC[C@H]2[C@@H]3CCC4=CC(=O)CCC4=C3[C@@H](c3ccc(N(C)C)cc3)C[C@@]21C [mifepristone]
inhibition of dexamethasone-induced relative reporter activity ([1]; GRE:Luc larvae): blocked the response of the reporter to DEX treatment
inhibition of dexamethasone-induced relative reporter activity [2]: blocked the response of the reporter to DEX treatment

CC(=O)[C@H]1CC[C@H]2[C@@H]3CC=C4C[C@@H](O)CC[C@]4(C)[C@H]3CC[C@]12C [pregnenolone]
retest for activation of GC signaling [3]: confirmed to activate the GC signaling pathway in vivo
primary screen hit (activation of GC signaling) [3]: scored as primary screen hits
retest for activation of GC signaling [4]: did not activate the GC pathway
cortisol levels in the larvae after treatment [5]: significantly increased cortisol levels
cortisol levels in the larvae after treatment ([5]; listed as Pregnenolone): increase in cortisol (hydrocortisone) levels

C=C1C[C@H]2[C@@H]3C=C(C)C4=CC(=O)CC[C@]4(C)[C@H]3CC[C@]2(C)[C@@]1(OC(C)=O)C(C)=O [melengestrol acetate]
retest for activation of GC signaling [3]: dose-dependently activate GC signaling
primary screen hit (activation of GC signaling) [3]: missed

Nc1c2c(nc3ccccc13)CCCC2O (stereo not drawn) [hydroxytacrine]
primary screen hit (activation of GC signaling) [4]: false positive hits
retest for activation of GC signaling [4]: could not be confirmed during the rescreen

C[C@]12CCC(=O)C=C1CC[C@@H]1[C@@H]2[C@@H](O)C[C@@]2(C)[C@H]1CC[C@]2(O)C(=O)CO [cortisol, hydrocortisone]
relative reporter (luciferase) activity in response to treatment ([1]; GRE:Luc larvae): responded in a dose-dependent manner

C[C@@H]1C[C@H]2[C@@H]3CCC4=CC(=O)C=C[C@]4(C)[C@@]3(F)[C@@H](O)C[C@]2(C)[C@@]1(O)C(=O)CO [dexamethasone]
induction of reporter activity at 1 dpf ([1]; 20 μM DEX, 1 dpf, 9 h after start of treatment): low-level yet non-significant induction
relative reporter (luciferase) activity in response to treatment ([1]; GRE:Luc larvae): increase in relative luciferase activity
relative reporter (luciferase) activity in response to treatment ([1]; GRE:Luc larvae, listed as DEX): responded in a dose-dependent manner

C[C@]12C=CC(=O)C=C1CC[C@@H]1[C@@H]2C(=O)C[C@@]2(C)[C@H]1CC[C@]2(O)C(=O)CO [prednisone]
retest for activation of GC signaling [3]: unable to do so at all concentrations tested
primary screen hit (activation of GC signaling) [3]: not retained in the primary screen
primary screen hit (activation of GC signaling) [4]: being the exception
retest for activation of GC signaling [4]: weak activation of GC signaling only at the highest concentration tested

C[C@H]1C[C@H]2[C@@H]3CCC4=CC(=O)C=C[C@]4(C)[C@@]3(F)[C@@H](O)C[C@]2(C)[C@@]1(O)C(=O)CO [betamethasone]
fluorescence intensity of luciferase immunohistochemistry [6]: significant (p = 0.0115, n = 10) increase

CCC[CH2][Sn]([CH2]CCC)[CH2]CCC [TBT, tributyltin]
lowest concentration inhibiting GC signaling in GRE:Luc larvae ([1]; GRE:Luc larvae, 5 μM dexamethasone, measured for 24 h, p ≤ 0.05): 20 nM
inhibition of dexamethasone-induced relative reporter activity ([1]; GRE:Luc larvae): effective in inhibiting GC signaling
inhibition of dexamethasone-induced relative reporter activity [2]: indistinguishable from cells treated with DEX alone

NCCC(O)(P(=O)(O)O)P(=O)(O)O [pamidronic acid]
primary screen hit (activation of GC signaling) [4]: false positive hits
retest for activation of GC signaling [4]: could not be confirmed during the rescreen
